The text below walks through data of BindingDB's records for doi:10.1021/jm960325j (Universit&#224, 1996).

pIC50: −log10 of the molar value.

The target in the assay is Translocator protein (Rattus norvegicus, UniProt P16257). As to the kind of experiment: Binding affinity against peripheral benzodiazepine receptor( PBR). A digest of the protocol: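 Rat cerebral cortex membranes washed repeatedly at 50000g in 50 mM phosphate pH 7.4, 2.3 mg tissue per sample. Filtration, scintillation counting. IC50 by log-probit analysis over six concentrations in duplicate, means of three experiments. Maximal concentration 1000 nM.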
Translocator protein, sequence (P16257 whole entry, looked up): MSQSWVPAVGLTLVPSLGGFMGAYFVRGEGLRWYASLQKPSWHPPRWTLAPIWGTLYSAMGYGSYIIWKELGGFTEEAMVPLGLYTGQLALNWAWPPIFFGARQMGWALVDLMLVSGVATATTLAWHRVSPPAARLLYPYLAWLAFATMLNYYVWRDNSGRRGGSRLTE
Compound `CCCCCCN(CCCCCC)C(=O)Cc1c2[nH]c3ccccc3cc-2c(=O)n1-c1ccc(Cl)cc1` [2-[2-(4-Chloro-phenyl)-1-oxo-2,3-dihydro-1H-pyrrolo[3,4-b]quinolin-3-yl]-N,N-dihexyl-acetamide] had a negative logarithm of the IC50 (pIC50) of under 6.00.

For the compound `CCCN(CCC)C(=O)Cc1c2[nH]c3ccccc3cc-2c(=O)n1-c1ccc(Cl)cc1` [2-[2-(4-Chloro-phenyl)-1-oxo-2,3-dihydro-1H-pyrrolo[3,4-b]quinolin-3-yl]-N,N-dipropyl-acetamide], the pIC50 was under 6.00.

`CCCN(CCC)C(=O)Cc1c2[nH]cccc-2c(=O)n1-c1ccc(Cl)cc1` [2-[6-(4-Chloro-phenyl)-5-oxo-6,7-dihydro-5H-pyrrolo[3,4-b]pyridin-7-yl]-N,N-dipropyl-acetamide] showed a negative-log IC50 (pIC50) of under 6.00.

Compound `O=c1c2ccc[nH]c-2cn1-c1ccc(Cl)cc1` [6-(4-Chloro-phenyl)-6,7-dihydro-pyrrolo[3,4-b]pyridin-5-one] showed a negative-log IC50 (pIC50) of under 6.00.

What is called pIC50 is −log10 of the IC50, conventionally taken in molar units. Read a low pIC50 as a large IC50.
